Results from different studies.
Target: Dual specificity protein kinase CLK3 (CLK3, Homo sapiens, UniProt P49761)

`Cn1cc(-c2cccc(N3CCc4c(sc5c4CC(C)(C)C5)C3=O)c2CO)cc(Nc2ccncn2)c1=O` has an inhibition of 4% (enzyme activity; inhibitor; 1 µM).
The remaining binding of `Cn1cncc1[C@@](O)(COc1ccc(C#N)cc1-c1ccc(OC(F)(F)F)cc1)c1ccc(C#N)cc1` is reported as 100% (cell-free assay; competition with immobilised ligand; 1 µM).
`Cc1nn(C)cc1-c1nc2c(N3CCN(Cc4ccc(Cl)cc4)CC3)c(Cl)cnc2[nH]1` gave a remaining binding of 88% (binding; competition with immobilised ligand; 1 µM).
With `COc1cc(Nc2ncc(F)c(Nc3ccc4c(n3)NC(=O)C(C)(C)O4)n2)cc(OC)c1OC` the inhibition was 78% (binding; competition with immobilised ligand; 10 µM).
`CCn1cnc2c(Nc3cccc(Cl)c3)nc(N[C@H]3CCCC[C@H]3N)nc21` gave a remaining activity of 99.8% (enzyme activity; inhibitor; 0.5 µM).
With `Cn1cc(-c2cc(F)cc(N3CCn4c(cc5c4CCCC5)C3=O)c2CO)cc(Nc2ccc(N3CCN(C4COC4)CC3)cn2)c1=O` the inhibition was 11% (enzyme activity; inhibitor; 0.1 µM).
The inhibition of `C#Cc1n[nH]c2c(-c3cn([C@@H](C)c4ccccn4)c(=O)[nH]c3=O)cc(F)cc12` is reported as 0.7% (enzyme activity; inhibitor; 0.1 µM).
With `Nc1ncc(-c2nc(N3CCOCC3)nc(N3CCOCC3)n2)c(C(F)F)n1` the remaining binding was 90% (binding; competition with immobilised ligand; 10 µM).
`N#CC1(c2ccccn2)CCN(Cc2cc(C(=O)O)c(=O)n3ccccc23)CC1` has a remaining binding of 100% (cell-free assay; competition with immobilised ligand; 1 µM).
`COc1ncccc1-c1cnn2ccc(N3CCN(C(=O)OC(C)C)CC3)nc12` gave a remaining binding of 78% (binding; competition with immobilised ligand; 1 µM).
The remaining activity of `CC(C)(C)c1cc(C=C(C#N)C#N)cc(Br)c1O` is reported as 122% (enzyme activity; inhibitor; 0.5 µM).
